# Assay results reported in PMC3350218 (Journal of Medicinal Chemistry, 2012).
# Where two headings read alike, the source gives them in different places.
# Experiments:
# P. falciparum strain W2 = test: Antiplasmodial proliferation inhibition assay, 384-well, SYBR Green; type: cell-based, Plasmodium falciparum
# Outline: (§1)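 P. falciparum was grown in O+ erythrocytes and tested in serum-free medium with 0.5% Albumax II. Test compound ran as a 12-point half-log series, top final 10 μM, at 0.3% parasitemia and 2.5% hematocrit, 72 h, 37 °C, low-oxygen gas. Saponin/Triton lysis buffer with SYBR Green was added (24 h, 25 °C), then fluorescence read at 485/530 nm. […] EC50 came from logistic fit, with at least duplicate plates.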
# [1] = Caco-2 permeability assay; type: in vitro ADME; conditions: human, Caco-2
# [2] = Rat full PK / dose escalation PK; type: in vivo; conditions: rat PO, 30 mg/kg vs 10 mg/kg
# Plasmodium berghei = Plasmodium berghei mouse survival model; type: in vivo, Plasmodium berghei (NMRI mice); conditions: for survival (average lifespan after infection): untreated control 6–7 days
# Outline: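 Female NMRI mice (20–22 g), three per group, were infected IV on day 0 with 2 × 10^7 P. berghei GFP ANKA-parasitised erythrocytes. Test compound in 75% PEG300/25% D5W was given orally at 10 mL/kg, either once at 24 h or daily at 24, 48 and 72 h. Parasitemia was measured by flow cytometry at 72 h or 96 h, as % reduction versus untreated controls. Survival was followed to day 30, and cure meant parasite-free survival to day 30.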
# Caco-2 = Caco-2 permeability assay; type: in vitro ADME; conditions: for Caco-2 A–B: apical to basolateral; for Caco-2 B–A: basolateral to apical
# [3] = In vivo pharmacokinetics in mice; conditions: mouse, plasma
# Rat snapshot PK = type: in vivo
# P. falciparum = test: Antiplasmodial activity as quoted in text; type: cell-based, Plasmodium falciparum; conditions: for EC50: Plasmodium falciparum, read-out: antiplasmodial activity EC50; for loss/decrease of potency: relative to parent compound (17: 8-methyl; 32: lactam vs 31); for improvement in potency: on 8,8-dimethyl substitution (33 vs 32; 35 vs 31)
# Outline: as §1
# P. falciparum strain 3D7 = test: Antiplasmodial proliferation inhibition assay, 384-well, SYBR Green; type: cell-based; conditions: Plasmodium falciparum, 3D7, read-out: P. falciparum strain EC50 3D7
# Outline: as §1
# [4] = Metabolic stability in mouse liver microsomes; type: in vitro ADME; conditions: Table 2
# PAMPA assay = type: in vitro ADME; conditions: Table 3
# [5] = read-out: P. falciparum strain EC50 W2, Table 1, means of two experiments, 72 h incubation
# [6] = Wistar, rat, plasma, po, 20 mg/kg
compound,measurement,setting,value
"2-Amino-1-(3-(4-chloro-3-fluorophenylamino)-2-(4-fluorophenyl)-8,8-dimethyl-5,6-dihydroimidazo[1,2-a]pyrazin-7(8H)-yl)ethanone [Compound 21]",EC50,P. falciparum strain W2; [5],24 ± 1 nM
NCC(=O)N1CCn2c(nc(-c3ccc(F)cc3)c2Nc2ccc(F)cc2)C1 [Compound 15],Papp A→B,[1],0.7 ×10⁻⁶ cm/s
same,Papp B→A,[1],2.55 ×10⁻⁶ cm/s
"CC1(C)c2nc(-c3ccc(F)cc3)c(Nc3ccc(F)cc3)n2CCN1C(=O)CN [Compound 22, 2-Amino-1-(2-(4-fluorophenyl)-3-(4-fluorophenylamino)-8,8-dimethyl-5,6-dihydroimidazo[1,2-a]pyrazin-7(8H)-yl)ethanone]",increase in AUC,[2],7 fold
same,increase in bioavailability,[2],2 fold
same,activity (average parasitemia reduction),"Plasmodium berghei; 1 × 30 mg/kg oral, 30 mg/kg",> 99%
same,efficacy of substituted vs unsubstituted piperazine core (ED99),Plasmodium berghei; compound 22 vs compound 1,~10 fold
same,Caco-2 A–B,Caco-2,1.26 cm/s ×10^6
same,Caco-2 B–A,Caco-2,2.99 cm/s ×10^6
same,Cmax,"[3]; oral, 2 mg/kg",~75 nM
"CC1(C)c2nc(-c3ccc(F)cc3)c(Nc3ccc(F)c(F)c3)n2CCN1C(=O)CN [Compound 24, 2-Amino-1-(3-((3,4-difluorophenyl)amino)-2-(4-fluorophenyl)-8,8-dimethyl-5,6-dihydroimidazo[1,2-a]pyrazin-7(8H)-yl)ethanone]",activity (average parasitemia reduction),"Plasmodium berghei; 1 × 30 mg/kg oral, 30 mg/kg",> 99%
same,Caco-2 A–B,Caco-2,0.61 cm/s ×10^6
same,Caco-2 B–A,Caco-2,1.3 cm/s ×10^6
"CC(C)(N)C(=O)N1CCn2c(nc(-c3ccc(F)cc3)c2Nc2ccc(F)cc2)C1 [Compound 27, 2-Amino-1-(2-(4-fluorophenyl)-3-((4-fluorophenyl)amino)-5,6-dihydroimidazo[1,2-a]pyrazin-7(8H)-yl)-2-methylpropan-1-one]",Papp A→B,[1],3.05 ×10⁻⁶ cm/s
same,Papp B→A,[1],8.38 ×10⁻⁶ cm/s
"CC(C)(N)C(=O)N1CCn2c(nc(-c3ccc(F)cc3)c2Nc2ccc(F)cc2)C1(C)C [Compound 28, 2-Amino-1-(2-(4-fluorophenyl)-3-(4-fluorophenylamino)-8,8-dimethyl-5,6-dihydroimidazo[1,2-a]pyrazin-7(8H)-yl)-2-methylpropan-1-one]",Caco-2 A–B,Caco-2,1.2 cm/s ×10^6
same,Caco-2 B–A,Caco-2,0.97 cm/s ×10^6
"Cc1ccc(Nc2c(-c3ccc(F)cc3)nc3n2CCN(C(=O)C(C)(C)N)C3(C)C)cc1 [Compound 29, 2-Amino-1-(2-(4-fluorophenyl)-8,8-dimethyl-3-(p-tolylamino)-5,6-dihydroimidazo[1,2-a]pyrazin-7(8H)-yl)-2-methylpropan-1-one]",activity (average parasitemia reduction),"Plasmodium berghei; 1 × 30 mg/kg oral, 30 mg/kg",> 99%
same,survival (average lifespan after infection),Plasmodium berghei; 3 × 30 mg/kg oral,18.0 days
same,Caco-2 A–B,Caco-2,3.5 cm/s ×10^6
same,Caco-2 B–A,Caco-2,2.37 cm/s ×10^6
same,in vivo exposure in rat,"Rat snapshot PK; oral, rat snapshot PK",did not exhibit any in vivo exposure
"Cc1ccc(Nc2c(-c3ccc(F)cc3)nc3n2CCNC3)cc1 [Compound 31, 2-(4-Fluorophenyl)-N-(p-tolyl)-5,6,7,8-tetrahydroimidazo[1,2-a]pyrazin-3-amine]",EC50,P. falciparum,160 to 400 nM
same,Caco-2 A–B,Caco-2,8.2 cm/s ×10^6
same,Caco-2 B–A,Caco-2,2.36 cm/s ×10^6
"Cc1ccc(Nc2c(-c3ccc(F)cc3)nc3n2CC(=O)NC3)cc1 [Compound 32, 2-(4-Fluorophenyl)-3-(p-tolylamino)-7,8-dihydroimidazo[1,2-a]pyrazin-6(5H)-one]",loss/decrease of potency,P. falciparum,~7 fold
same,Caco-2 A–B,Caco-2,15 cm/s ×10^6
same,Caco-2 B–A,Caco-2,14.37 cm/s ×10^6
"Cc1ccc(Nc2c(-c3ccc(F)cc3)nc3n2CC(=O)NC3(C)C)cc1 [Compound 33, 2-(4-Fluorophenyl)-8,8-dimethyl-3-(p-tolylamino)-7,8-dihydroimidazo[1,2-a]pyrazin-6(5H)-one]",improvement in potency,P. falciparum,7 fold
"CC1(C)NC(=O)Cn2c1nc(-c1ccc(F)cc1)c2Nc1ccc(Cl)c(F)c1 [Compound 34, 3-(4-Chloro-3-fluorophenylamino)-2-(4-fluorophenyl)-8,8-dimethyl-7,8-dihydro imidazo[1,2-a]pyrazin-6(5H)-one]",EC50,"P. falciparum strain W2; Plasmodium falciparum, W2, read-out: P. falciparum strain EC50 W2",65 ± 3 nM
same,activity (average parasitemia reduction),Plasmodium berghei; 1 × 30 mg/kg oral,47.0%
same,survival (average lifespan after infection),Plasmodium berghei; 1 × 30 mg/kg oral,6.3 days
same,activity (average parasitemia reduction),Plasmodium berghei; 1 × 100 mg/kg oral,97.0%
same,survival (average lifespan after infection),Plasmodium berghei; 1 × 100 mg/kg oral,6.7 days
same,activity (average parasitemia reduction),Plasmodium berghei; 3 × 30 mg/kg oral,66.0%
same,survival (average lifespan after infection),Plasmodium berghei; 3 × 30 mg/kg oral,7.0 days
same,Papp A→B,[1],3.22 ×10⁻⁶ cm/s
same,Papp B→A,[1],3.35 ×10⁻⁶ cm/s
same,EC50,P. falciparum strain 3D7,36 ± 2 nM
same,mouse microsome hepatic extraction ratio,[4],0.61
same,AUC(0–5 h)/dose,"Rat snapshot PK; PO, Wistar rat",5.07 (min·μg/mL)/(mg/kg)
same,AUC(0-t),Rat snapshot PK; [6],2.1 µM·h
same,Cmax,Rat snapshot PK; [6],504 nM
same,"PAMPA, measured as percentage absorbed",PAMPA assay,97.1%
same,AUC(0-t),"[3]; male, Balb/c, iv, 5 mg/kg",16.5 µM·h
same,Vd,"[3]; male, Balb/c, iv, 5 mg/kg",2.7 L/kg
same,clearance,"[3]; male, Balb/c, iv, 5 mg/kg",12.5 mL/min/kg
same,half-life,"[3]; male, Balb/c, iv, 5 mg/kg",2.8 h
same,bioavailability,"[3]; male, Balb/c, oral, 20 mg/kg",77%
same,AUC(0-t),"[3]; male, Balb/c, po, 20 mg/kg",50.6 µM·h
same,Cmax,"[3]; male, Balb/c, po, 20 mg/kg",3650 nM
same,Tmax,"[3]; male, Balb/c, po, 20 mg/kg",1 h
same,half-life,"[3]; male, Balb/c, po, 20 mg/kg",2.71 h
"Cc1ccc(Nc2c(-c3ccc(F)cc3)nc3n2CCNC3(C)C)cc1 [Compound 35, 2-(4-Fluorophenyl)-8,8-dimethyl-N-p-tolyl-5,6,7,8-tetrahydroimidazo[1,2-a]pyrazin-3-amine]",EC50,P. falciparum,~10 nM
same,improvement in potency,P. falciparum,~10 fold
same,Caco-2 A–B,Caco-2,15.56 cm/s ×10^6
same,Caco-2 B–A,Caco-2,6.96 cm/s ×10^6
"(R)-2-Amino-1-(3-(4-chloro-3-fluorophenylamino)-2-(4-fluorophenyl)-8-isopropyl-5,6-dihydroimidazo[1,2-a]pyrazin-7(8H)-yl)ethanone [Compound 20]",EC50,P. falciparum strain W2; [5],202 ± 38 nM
"(R)-2-Amino-1-(3-(4-chloro-3-fluorophenylamino)-2-(4-fluorophenyl)-8-methyl-5,6-dihydroimidazo[1,2-a]pyrazin-7(8H)-yl)ethanone [Compound 18]",EC50,P. falciparum strain W2; [5],29 ± 3 nM
"(S)-2-Amino-1-(3-(4-chloro-3-fluorophenylamino)-2-(4-fluorophenyl)-8-isopropyl-5,6-dihydroimidazo[1,2-a]pyrazin-7(8H)-yl)ethanone [Compound 19]",EC50,P. falciparum strain W2; [5],470 ± 130 nM
"(S)-2-Amino-1-(3-(4-chloro-3-fluorophenylamino)-2-(4-fluorophenyl)-8-methyl-5,6-dihydroimidazo[1,2-a]pyrazin-7(8H)-yl)ethanone [Compound 17]",loss/decrease of potency,P. falciparum,10 fold
same,EC50,P. falciparum strain W2; [5],24 ± 1 nM
